Active and inactive are the calls of the source. The rule behind the calls is not given here.
How the values were obtained:
[1] = molecular target: Heat shock cognate 71 kDa protein (Homo sapiens, UniProt P11142); experiment: Binding affinity to human HSC70 after 3 hrs by ELISA
MCF7 [2] = experiment: Induction of autophagic flux in human MCF7 cells assessed as increase in p62 oligomerization at 5 to 10 uM after 24 hrs; type: functional, cell-based
[3] = Half life in mouse liver microsomes at 1 uM incubated for 15 mins prior to beta-NADPH addition by LC-MS/MS analysis; type: ADME, Microsome; conditions: for t1/2: microsomes, 0.25 h, 1 µM; for half-life at 1 µM: liver microsomes
In short: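 Compounds at 1 μM incubated with mouse liver microsomes. Degradation followed by LC–MS and reported as half-life.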

MDA-MB-231 [4] = experiment: Induction of autophagic flux in human MDA-MB-231 cells assessed as decrease in p62 monomer level at 5 to 10 uM after 24 hrs; type: functional, cell-based
MEF = experiment: Cytotoxicity against C57BL/6 mouse MEF assessed as growth inhibition after 72 hrs by MTT assay; type: cell-based; conditions: C57BL/6, MEF
In short: (§1)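 Antiproliferative activity measured by MTT assay. EC50 is the average of triplicate experiments, with error as SEM.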

MDA-MB-231 [5] = experiment: Cytotoxicity against human MDA-MB-231 cells assessed as growth inhibition after 72 hrs by MTT assay; type: functional, cell-based; conditions: MDA-MB-231, 72 h; in short: as §1
MCF7 [6] = experiment: Induction of autophagic flux in human MCF7 cells assessed as decrease in p62 monomer level at 5 to 10 uM after 24 hrs; type: functional, cell-based
MCF7 [7] = experiment: Cytotoxicity against human MCF7 cells assessed as growth inhibition after 72 hrs by MTT assay; type: functional, cell-based; conditions: MCF7, 72 h; in short: as §1
MDA-MB-231 [8] = experiment: Induction of autophagic flux in human MDA-MB-231 cells assessed as increase in p62 oligomerization at 5 to 10 uM after 24 hrs; type: functional, cell-based
MDA-MB-231 [9] = experiment: Induction of apoptosis in human MDA-MB-231 cells assessed as PARP cleavage at 10 uM after 48 hrs; type: functional, cell-based
In short: (§2)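 MDA-MB-231 cells treated for 48 h. Cleavage of caspase 3 and PARP detected by Western blot. Representative of duplicate experiments.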

[10] = Binding affinity to [1H-15N]-DnaK (1 to 388) nucleotide binding domain (unknown origin) at 200 uM by NMR analysis
MDA-MB-231 [11] = experiment: Induction of apoptosis in human MDA-MB-231 cells assessed as caspase-3 cleavage at 10 uM after 48 hrs; type: functional, cell-based; in short: as §2
[12] = Drug metabolism in mouse liver microsomes assessed as compound life time; type: ADME, Microsome
In short: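 Compounds at 1 μM incubated with liver microsomes from C57BL/6 mice; disappearance of parent compound followed by LC–MS and reported as microsomal lifetime (t1/2, min).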

Heat shock cognate 71 kDa protein, sequence (P11142 whole entry): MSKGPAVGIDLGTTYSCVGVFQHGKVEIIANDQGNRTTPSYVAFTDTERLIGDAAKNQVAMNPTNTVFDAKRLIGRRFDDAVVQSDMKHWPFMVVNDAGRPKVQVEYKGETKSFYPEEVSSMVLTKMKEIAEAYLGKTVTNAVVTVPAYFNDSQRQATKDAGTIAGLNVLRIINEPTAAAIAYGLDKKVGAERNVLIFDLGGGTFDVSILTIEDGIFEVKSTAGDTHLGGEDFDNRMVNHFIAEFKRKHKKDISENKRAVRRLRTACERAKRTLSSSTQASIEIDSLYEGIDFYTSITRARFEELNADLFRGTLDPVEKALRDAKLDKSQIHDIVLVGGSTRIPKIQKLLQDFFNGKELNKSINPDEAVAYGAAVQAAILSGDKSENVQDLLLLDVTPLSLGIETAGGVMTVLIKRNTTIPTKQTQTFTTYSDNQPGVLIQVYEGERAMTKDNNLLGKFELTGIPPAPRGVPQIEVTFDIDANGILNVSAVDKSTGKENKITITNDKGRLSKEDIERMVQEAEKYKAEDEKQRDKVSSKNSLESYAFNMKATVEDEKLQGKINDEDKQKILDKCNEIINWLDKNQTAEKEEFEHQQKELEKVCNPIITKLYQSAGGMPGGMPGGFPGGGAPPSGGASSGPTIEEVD

| SMILES | t1/2 [3] | EC50 (MEF) [µM] | EC50 (MDA-MB-231 [5]) [µM] | EC50 (MCF7 [7]) [µM] | further results |
| --- | --- | --- | --- | --- | --- |
| CCn1c(=O)/c(=C2\Sc3cc(C(F)(F)F)ccc3N2C)s/c1=C\c1cccc[n+]1CCCCCCNC(=O)CCCC[C@@H]1SC[C@@H]2NC(=O)N[C@@H]21 | – | – | – | – | Kd [1]: 1 µM |
| CCn1c(=O)/c(=C2\Sc3ccc(OC)cc3N2C)s/c1=C\c1cccc[n+]1CCCCCCNC(=O)CCCC[C@@H]1SC[C@@H]2NC(=O)N[C@@H]21 | – | – | – | – | Kd [1]: 0.9 µM |
| CCn1c(=O)/c(=C2\Sc3c(F)cccc3N2C)s/c1=C\c1cccc[n+]1CCCCCCNC(=O)CCCC[C@@H]1SC[C@@H]2NC(=O)N[C@@H]21 | – | – | – | – | Kd [1]: 1.9 µM |
| CCn1c(=O)/c(=C2\Sc3cc(Cl)ccc3N2C)s/c1=C\c1scc[n+]1Cc1ccccc1.[Cl-] | 37 min | 24 | 0.4 | 0.7 | Activity (MCF7 [2]): Active; Activity (MDA-MB-231 [4]): Active; Activity (MCF7 [6]): Active; Activity (MDA-MB-231 [8]): Active; Activity (MDA-MB-231 [9]): Active; Activity [10]: Active; Activity (MDA-MB-231 [11]): Active |
| CCn1c(=O)/c(=C2\Sc3c(F)cccc3N2C)s/c1=C\c1cccc[n+]1CC.[Cl-] | ND(Insoluble) | 27 | 2.8 | 0.8 | – |
| CCn1c(=O)/c(=C2\Sc3cc(F)ccc3N2C)s/c1=C\c1cccc[n+]1CC.[Cl-] | ND(Insoluble) | > 30 | 8.3 | 0.9 | – |
| CCn1c(=O)/c(=C2\Sc3cc(Cl)ccc3N2C)s/c1=C\c1cccc[n+]1C.[Cl-] | – | > 50 | 8.3 | 9.5 | half-life at 1 µM [3]: 8.2 min |
| CCn1c(=O)/c(=C2\Sc3ccc(F)cc3N2C)s/c1=C\c1cccc[n+]1CCCCCCNC(=O)CCCC[C@@H]1SC[C@@H]2NC(=O)N[C@@H]21 | – | – | – | – | Kd [1]: 2.3 µM |
| CCn1c(=O)/c(=C2\Sc3ccccc3N2C)s/c1=C\c1scc[n+]1CC.[Cl-] | ND(Insoluble) | > 30 | 2.2 | 0.8 | – |
| CCn1c(=O)/c(=C2\Sc3cccc(F)c3N2C)s/c1=C\c1cccc[n+]1C.[Cl-] | 15 min | > 50 | 4 | 2.2 | – |
| CCn1c(=O)/c(=C2\Sc3cccc(Cl)c3N2C)s/c1=C\c1cccc[n+]1C.[Cl-] | ND(Insoluble) | > 50 | 4.4 | 7.8 | – |
| CCn1c(=O)/c(=C2\Sc3c(Cl)cccc3N2C)s/c1=C\c1scc[n+]1Cc1ccccc1.[Cl-] | ND(Insoluble) | > 30 | 0.5 | 1 | – |
| CCn1c(=O)/c(=C2\Sc3cccc(F)c3N2C)s/c1=C\c1cccc[n+]1CC.[Cl-] | ND(Insoluble) | > 30 | 3.8 | 1 | – |
| CCn1c(=O)/c(=C2\Sc3ccc(F)cc3N2C)s/c1=C\c1cccc[n+]1C.[Cl-] | 23 min | > 50 | 7.7 | 18 | – |
| CCn1c(=O)/c(=C2\Sc3c(F)cccc3N2C)s/c1=C\c1cccc[n+]1C.[Cl-] | 16 min | > 50 | 6.2 | 8.5 | – |
| CCn1c(=O)/c(=C2\Sc3cc(OC)ccc3N2C)s/c1=C\c1cccc[n+]1CCCCCCNC(=O)CCCC[C@@H]1SC[C@@H]2NC(=O)N[C@@H]21 | – | – | – | – | Kd [1]: 5.4 µM |
| CCC[n+]1ccccc1/C=c1\s/c(=C2/Sc3ccccc3N2C)c(=O)n1CC.[Cl-] | ND(Insoluble) | > 50 | 1.6 | 2.8 | – |
| CCn1c(=O)/c(=C2\Sc3cc(Cl)ccc3N2C)s/c1=C\c1cccc[n+]1CCCCCCNC(=O)CCCC[C@@H]1SC[C@@H]2NC(=O)N[C@@H]21 | – | – | – | – | Kd [1]: 1.7 µM |
| CCn1c(=O)/c(=C2\Sc3ccc(OC)cc3N2C)s/c1=C\c1cccc[n+]1C.[Cl-] | ND(Insoluble) | > 50 | 2.8 | 14 | – |
| CCn1c(=O)/c(=C2\Sc3ccc(Cl)cc3N2C)s/c1=C\c1cccc[n+]1C.[Cl-] | ND(Insoluble) | > 50 | 4.6 | 28 | – |
| CCn1c(=O)/c(=C2\Sc3ccccc3N2C)s/c1=C\c1scc[n+]1C.[Cl-] | ND(Insoluble) | > 50 | 5.1 | 0.7 | – |

| SMILES | t1/2 [3] | EC50 (MEF) [µM] | EC50 (MDA-MB-231 [5]) [µM] | EC50 (MCF7 [7]) [µM] | further results |
| --- | --- | --- | --- | --- | --- |
| CCn1c(=O)/c(=C2\Sc3ccccc3N2C)s/c1=C\c1cccc[n+]1Cc1ccccc1.[Cl-] | ND(Insoluble) | > 50 | 1 | 1.5 | – |
| CCn1c(=O)/c(=C2\Sc3ccccc3N2C)s/c1=C\c1nccc[n+]1C.[Cl-] | ND(Insoluble) | > 50 | 5.8 | 9.1 | – |
| CCn1c(=O)/c(=C2\Sc3ccc(F)cc3N2C)s/c1=C\c1cccc[n+]1CC.[Cl-] | ND(Insoluble) | > 30 | 13 | 2.4 | – |
| CCn1c(=O)/c(=C2\Sc3ccccc3N2C)s/c1=C\c1scc[n+]1Cc1ccccc1.[Cl-] | ND(Insoluble) | 6.8 | 0.5 | 0.6 | – |
| CCn1c(=O)/c(=C2\Sc3ccccc3N2C)s/c1=C\c1cccc[n+]1CC.[Cl-] | – | > 50 | 1.4 | 2.2 | half-life at 1 µM [3]: < 5 min; Time [12]: 4.4 min |
| CCn1c(=O)/c(=C2\Sc3cc(F)ccc3N2C)s/c1=C\c1cccc[n+]1CCCCCCNC(=O)CCCC[C@@H]1SC[C@@H]2NC(=O)N[C@@H]21 | – | – | – | – | Kd [1]: 1.5 µM |
| CCn1c(=O)/c(=C2\Sc3cc(OC)ccc3N2C)s/c1=C\c1cccc[n+]1C.[Cl-] | – | > 50 | 4 | 11 | half-life at 1 µM [3]: 10 min |
| CN1/C(=c2\s/c(=C\c3cccc[n+]3C)n(Cc3ccccc3)c2=O)Sc2ccccc21.[Cl-] | ND(Insoluble) | > 50 | 1.8 | 2.9 | – |
| CCn1c(=O)/c(=C2\Sc3ccc(Cl)cc3N2C)s/c1=C\c1cccc[n+]1CCCCCCNC(=O)CCCC[C@@H]1SC[C@@H]2NC(=O)N[C@@H]21 | – | – | – | – | Kd [1]: 4 µM |
| CCn1c(=O)/c(=C2\Sc3ccccc3N2C)s/c1=C\c1cc[n+](C)cc1.[Cl-] | ND(Insoluble) | > 50 | 1.7 | 19 | – |
| CCn1c(=O)/c(=C2\Sc3cc(C(F)(F)F)ccc3N2C)s/c1=C\c1cccc[n+]1C.[Cl-] | ND(Insoluble) | > 50 | 19 | > 30 | – |
| C=CCn1c(=O)/c(=C2\Sc3ccccc3N2C)s/c1=C\c1cccc[n+]1C.[Cl-] | ND(Insoluble) | > 50 | 3.6 | 8.4 | – |
| CCn1c(=O)/c(=C2\Sc3ccccc3N2C)s/c1=C\c1cccc[n+]1C.[Cl-] | – | > 50 | 2 | 5.2 | half-life at 1 µM [3]: < 5 min |
| CCn1c(=O)/c(=C2\Sc3ccccc3N2C)s/c1=C\c1cccc[n+]1CCCCCCNC(=O)CCCC[C@@H]1SC[C@@H]2NC(=O)N[C@@H]21 | – | – | – | – | Kd [1]: 2 µM |
| CCn1c(=O)/c(=C2\Sc3c(Cl)cccc3N2C)s/c1=C\c1cccc[n+]1CCCCCCNC(=O)CCCC[C@@H]1SC[C@@H]2NC(=O)N[C@@H]21 | – | – | – | – | Kd [1]: 2.6 µM |
| CCn1c(=O)/c(=C2\Sc3ccc(C(F)(F)F)cc3N2C)s/c1=C\c1cccc[n+]1C.[Cl-] | ND(Insoluble) | > 50 | 21 | > 30 | – |
| CCn1c(=O)/c(=C2\Sc3cc(F)ccc3N2C)s/c1=C\c1cccc[n+]1C.[Cl-] | 7.7 min | > 50 | 5.6 | 6.2 | – |
| CCn1c(=O)/c(=C2\Sc3cccc(Cl)c3N2C)s/c1=C\c1scc[n+]1Cc1ccccc1.[Cl-] | – | 7 | 0.4 | 0.8 | half-life at 1 µM [3]: 8.8 min |
| CCn1c(=O)/c(=C2\Sc3c(Cl)cccc3N2C)s/c1=C\c1cccc[n+]1C.[Cl-] | ND(Insoluble) | > 50 | 4.1 | 5.2 | – |
| CCn1c(=O)/c(=C2\Sc3ccc(Cl)cc3N2C)s/c1=C\c1scc[n+]1Cc1ccccc1.[Cl-] | ND(Insoluble) | > 30 | 0.6 | 0.8 | – |
| CCn1c(=O)/c(=C2\Sc3ccccc3N2C)s/c1=C\c1cccc[n+]1CCO.[Cl-] | ND(Insoluble) | > 50 | 24 | 6.9 | – |

— ChEMBL document CHEMBL3091336, “Analogs of the Allosteric Heat Shock Protein 70 (Hsp70) Inhibitor, MKT-077, as Anti-Cancer Agents” (ACS Med Chem Lett, 2013)
